Screening results deposited in PubChem BioAssay by The Scripps Research Institute Molecular Screening Center.
HTRA1 inh = inhibitors of human serine peptidase HTRA1. Q92743. recombinant HTRA1, FP-rhodamine activity-based probe, fluorescence polarization. inhibition, % at 5.96 µM. 340,000 compounds, 0.5% hits. AID 504803; in the data active = inhibition above about 36%;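 also: 0% = enzyme with DMSO and 100% = wells lacking enzyme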
Target sequence (Q92743 whole entry, looked up): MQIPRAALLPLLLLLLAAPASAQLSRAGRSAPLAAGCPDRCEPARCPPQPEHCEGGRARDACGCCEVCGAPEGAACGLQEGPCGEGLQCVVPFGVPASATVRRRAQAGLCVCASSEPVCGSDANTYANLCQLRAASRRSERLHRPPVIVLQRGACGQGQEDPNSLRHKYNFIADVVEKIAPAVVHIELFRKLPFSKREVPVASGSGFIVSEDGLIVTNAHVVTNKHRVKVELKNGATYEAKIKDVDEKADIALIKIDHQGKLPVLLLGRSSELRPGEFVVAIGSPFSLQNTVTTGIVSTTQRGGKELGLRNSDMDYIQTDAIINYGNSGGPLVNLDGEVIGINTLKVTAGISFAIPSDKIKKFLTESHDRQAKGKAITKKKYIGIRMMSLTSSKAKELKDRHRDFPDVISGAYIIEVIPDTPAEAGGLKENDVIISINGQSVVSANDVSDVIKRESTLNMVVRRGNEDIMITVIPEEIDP
TCR-CD3 inh = inhibitors of human TCR-CD3 interaction. TAMRA-labeled TCR probe fluorescence, biochemical. inhibition, % at 9.4 µM. 360,000 compounds, 0.37% hits. AID 651800; in the data active = inhibition above about 19%;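 also: recombinant mutant TCR 2C K166C tagged with TAMRA read by polarization; 0% = receptor in buffer alone and 100% = receptor with positive control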
mABHD4 FP = inhibits mouse alpha/beta hydrolase domain 4. Q8VD66. purified mABHD4, FP-Rh probe fluorescence polarization. inhibition, % at 8.92 µM. 370,000 compounds, 0.54% hits. AID 720543;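 active = inhibition exceeding the mean over every tested compound plus 3 SD, cut at about 30% in these data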;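 also: 0% = plate median of compound wells and 100% = S159A mutant with DMSO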
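Doses – 8.92 µM, single dose · Material – wild-type mouse ABHD4 protein · Replication – single well per compound (singlicate) · Measure – percent inhibition of probe binding, normalized to plate controls · Schedule – 45 min compound pre-incubation plus 60 min probe step, 25 °C · Detection – fluorescence polarization with parallel and perpendicular emission, 525/598 nm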
SIAE primary = inhibitors of human sialic acid acetylesterase SIAE | Q9HAT2 | SIAE FP-Rh probe binding, fluorescence polarization | inhibition, % at 9.66 µM | 370,000 compounds, 0.69% hits | AID 1053197;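 active = inhibition above a cutoff: mean of compounds within the control limits plus 3 SD of those, cut at about 17% in these data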;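 also: 0% = plate median of compound wells and 100% = probe without SIAE protein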
DAGLB inh = blocks human DAGLB lipase activity. inhibition, % at 5.17 µM. Q8NCG7. 340,000 compounds, 0.059% hits. HEK293T DAGLB membrane lysate, EnzChek fluorogenic substrate; in the data active = inhibition above about 34%;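 also: 0% = enzyme with vehicle and 100% = wells lacking enzyme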
ABHD4 confirm = confirmation of mouse ABHD4 inhibitors | inhibition, % at 8.92 µM | purified mABHD4, FP-Rh probe fluorescence polarization | shares compounds with mABHD4 FP | 1,800 compounds, 55% hits;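 active = mean inhibition across replicates above the hit cutoff set in the primary screen, cut at about 30% in these data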;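 also: 0% = wild-type ABHD4 with DMSO and 100% = catalytically dead S159A mutant with DMSO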
Starred values were filed as active, the others as inactive; nt = not tested or not shown. An excerpt weighted towards active compounds, which were near 1.5% of everything screened.

SMILES	HTRA1 inh	TCR-CD3 inh	mABHD4 FP	SIAE primary	DAGLB inh	ABHD4 confirm
O=C(N/N=C/c1cc(Br)c(Br)o1)c1ccc2c(c1)OCCO2	5	9	6	7	-15	nt
CCOC(=O)[C@]12CCCC=C1N(Cc1ccc(OC)cc1)C(=O)[C@@H]2CC(=O)NCc1cccc(C(F)(F)F)c1	nt	nt	-6	-4	nt	nt
COC(=O)C1=C(C)N(Cc2cccc(C(F)(F)F)c2)C(=NCc2ccc3c(c2)OCO3)NC1c1ccc(F)cc1 (configuration not stated)	nt	-6	44*	3	nt	30*
Cn1nc(-c2ccc(OCC(N)=O)cc2)c2ccccc2c1=O	-1	-1	2	0	0	nt
COc1ccc(/C=N/Nc2snc(SC)c2C#N)cc1OC	2	1	35*	-4	7	34*
COc1ccccc1Cc1c(C(C)(C)C)nc2c(C)cc(Br)cn12	nt	-3	7	-1	nt	nt
O=C(/C=C/NNC(=O)c1ccc(Cl)cc1)c1ccccc1	24	12	1	6	-1	nt
Nc1ccc2c(c1)-c1ccccc1S(=O)(=O)N2	30	0	50*	14	11	31*
CC(=O)Nc1ccc(S(=O)(=O)Nc2nc3ccccc3nc2Nc2ccc3ccccc3c2)cc1	2	-5	18	-1	13	nt
COc1cc(N/N=C(\C)c2ccc(O)c(C)c2)nc(-c2ccccc2)n1	-9	3	-1	9	-1	nt
CC(CNc1ccccc1O)C(=O)O (configuration not stated)	6	-1	34*	4	2	2
CCCCC1CC(CSc2ncn[nH]2)OC1=O (configuration not stated)	2	1	79*	5	-1	-13
COC/C=C/C1=CC2=CC(=O)C(C)(OC(=O)c3cnc4ccccc4n3)C(=O)C2=CN1Cc1ccccc1 (configuration not stated)	26	8	34*	14	7	13
CC(=O)Nc1ccc(NC(=O)CSc2nnc(-c3n[nH]c4c3CCC4)n2N)cc1	nt	nt	-1	-15	nt	nt
Nc1[nH]n2c(=O)c3c(nc2c1N=Nc1ccc(Cl)cc1)CCCC3	4	3	31*	7	4	34*
CCCCCCCCCCOC(=O)Cn1c(COc2ccc(Cl)cc2)[n+](C)c2ccccc21	34	1	35*	1	14	55*
OCC[C@H]1C[C@@H](O)[C@H](O)[C@]2(OCCc3ccccc32)O1	8	-3	35*	0	-5	1
CC1CCN(c2ccc(NC(=O)Cc3ccccc3)cc2)CC1	-10	-2	-7	-2	0	nt
O=C1/C(=C/c2ccco2)SC(=S)N1CC1CCCO1 (configuration not stated)	nt	-11	32*	9	nt	5
CCOC(=O)[C@]12CCCCC/C=C\1N(Cc1ccc(OC)cc1)C(=O)[C@H]2CC(=O)NCCc1ccccc1OC	nt	nt	-2	11	nt	nt
CCOc1cccc(/C=N\NC(=O)Cc2cccs2)c1O	nt	nt	2	9	nt	nt
N#C/C(=C(/O)c1ccc(-c2cccc([N+](=O)[O-])c2)o1)c1nc2ccccc2s1	4	0	31*	9	1	56*
Cc1nn(C)cc1-c1csc(N)n1	10	-4	-6	7	0	nt
Nc1ccc2c(c1)C(=O)c1ccc(N)cc1-2	16	5	30*	3	9	37*
Clc1ccc(-c2csc(N3CCOCC3)n2)cc1	3	8	6	1	-6	nt
SMILES	HTRA1 inh	TCR-CD3 inh	mABHD4 FP	SIAE primary	DAGLB inh	ABHD4 confirm
CCOC(=O)[C@@]12CCCC3=C1N(CCC3)C(=O)[C@H]2CC(=O)N1CCOCC1	nt	nt	0	0	nt	nt
COCc1cc(N2CCN(C(=O)OC(C)(C)C)C[C@H]2C)ccc1N1C[C@@H](C)O[C@@H](C)C1	nt	8	-6	2	nt	nt
Cc1[nH]nc2c1C(c1cccc(C(F)(F)F)c1)N(Cc1ccccc1)C2=O (configuration not stated)	nt	-7	-4	5	nt	nt
O=C(O)c1ccc(N2CCN(C(c3ccccc3)c3ccccc3)CC2)c([N+](=O)[O-])c1	-4	-4	32*	-2	9	47*
Cc1ccc(Nc2nc(NCCO)c3ccccc3n2)cc1C	5	-3	35*	-4	1	78*
CCCn1cnc2c(oc3ccccc32)c1=O	3	7	-3	1	0	nt
O=[N+]([O-])c1ccccc1C=NNC(=S)NN=Cc1ccccc1[N+](=O)[O-]	10	-6	9	4	2	nt
COc1cccc(OC)c1C(=O)Nc1ccc(N2CCCC2)cc1	4	2	33*	9	0	38*
CN(c1cccnc1)c1ccc(NC(=O)Cc2c[nH]c3ccccc23)cc1-c1ccc(C(C)(C)C)cc1	nt	-6	23	10	nt	nt
COC(=O)C1=C(C)N(Cc2cccc(C(F)(F)F)c2)C(=NCc2ccc(OC)cc2)NC1c1cccc(C(F)(F)F)c1 (configuration not stated)	nt	-1	31*	-4	nt	41*
CC(C)OC(=O)CSc1nnc(-c2cnccn2)n1C	3	2	116*	-2	0	-14
CCOc1ccc(S(=O)(=O)Nc2cc(SCC(=O)O)c(O)c3ccccc23)cc1	32	0	43*	6	-6	45*
COC(=O)C[C@@H]1CC[C@H]2[C@@H](COc3ccc(NC(=O)Nc4ccc(C)cc4)cc3C(=O)N2C)O1	nt	nt	-3	1	nt	nt
NS(=O)(=O)c1cccc(NC(=S)NC(=O)c2cccc([N+](=O)[O-])c2)c1	3	-4	-3	12	3	nt
Cc1ccc(C)c(N2CCN(C(=O)c3ccc4nc(-c5ccco5)c(-c5ccco5)nc4c3)CC2)c1	7	17	42*	14	11	-1
O=S(=O)(Nc1cccc2c1ccc1cccn12)c1cccs1	14	1	34*	10	4	8
O=S(=O)(Nc1cc(Sc2cccc3cccnc23)c(O)c2ccccc12)c1ccccc1	nt	8	42*	17	nt	17
